Source: ChEMBL document CHEMBL4229353, “Synthesis and antiviral evaluation of cyclopentyl nucleoside phosphonates” (Eur J Med Chem, 2018)
pEC50: −log10 of the molar value.

Tests used:
Human alphaherpesvirus 3 [1] = experiment: Antiviral activity against thymidine kinase expressing Varicella-Zoster virus Oka infected in HEL cells assessed as inhibition of plaque formation measured after 5 days post infection; assay type: functional, organism-based; settings: Human alphaherpesvirus 3, strain Oka vaccine, 120 h
How it was run: (§1)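 Confluent HEL fibroblast monolayers in 96-well plates were inoculated with 20 PFU of VZV (Oka or TK– strain 07-1). After 2 h adsorption, the inoculum was removed and cultures were incubated with varying compound concentrations. Plaque formation was recorded at 5 days post-infection.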

Human alphaherpesvirus 3 [2] = experiment: Antiviral activity against thymidine kinase deficient Varicella-Zoster virus 07-1 infected in HEL cells assessed as inhibition of plaque formation measured after 5 days post infection; assay type: functional, organism-based; settings: Human alphaherpesvirus 3, 07-1, HEL, 120 h; how it was run: as §1
Human alphaherpesvirus 1 = experiment: Antiviral activity against thymidine kinase-deficient ACV-resistant Herpes simplex virus 1 KOS infected in HEL cells assessed as […] measured after 2 to 3 days post infection; assay type: functional, organism-based; settings: Human alphaherpesvirus 1, KOS
How it was run: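 Confluent HEL fibroblast monolayers in 96-well plates were inoculated with 100 CCID50 of HSV-1 (KOS or TK-deficient ACV-resistant KOS). After 2 h adsorption, the inoculum was removed and cells were incubated with varying compound concentrations. Virus-induced cytopathicity was recorded at 2-3 days post-infection.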

[3] = Cytostatic activity against HEL cells after 3 days by Coulter counting method; assay type: cell-based; settings: human
How it was run: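 HEL cells were seeded at 5 x 10^3 cells/well and left to proliferate for 24 h. Medium with graded compound concentrations was then added, followed by 3 days at 37 °C. Cells were counted with a Coulter counter. CC50, the concentration halving proliferation relative to untreated controls, was read from plots of cell number (% of control) versus concentration.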

Human alphaherpesvirus 2 = experiment: Antiviral activity against Herpes simplex virus 2 G infected in HEL cells assessed as […] measured after 2 to 3 days post infection; assay type: functional, organism-based; settings: Human alphaherpesvirus 2, strain G
How it was run: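 Confluent HEL fibroblast monolayers were infected with 100 CCID50 of virus, and the inoculum was removed after 2 h adsorption. Cells were then cultured with serial compound concentrations. Virus-induced cytopathicity was scored at 2-3 days (HSV) or 6-7 days (HCMV) post-infection.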

[4] = Cytotoxicity against HEL cells assessed as alteration in cell morphology after 3 days by microscopic analysis; assay type: cell-based; settings: human
How it was run: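 Uninfected HEL cell cultures were exposed to graded compound concentrations. MCC is the lowest concentration producing a microscopically detectable alteration of cell morphology.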

| Compound | pEC50 (Human alphaherpesvirus 3 [1]) | pEC50 (Human alphaherpesvirus 3 [2]) | pEC50 (Human alphaherpesvirus 1) | CC50 at 72 h [3] [µM] | pEC50 (Human alphaherpesvirus 2) | MCC at 72 h [4] [µM] |
| --- | --- | --- | --- | --- | --- | --- |
| Nc1nc2c(ncn2COCCO)c(=O)[nH]1 [ACYCLOVIR] | 5.47 | 4.85 | < 4.06 | > 444 | 6.54 | > 444 |
| CC(C)OC(=O)[C@H](C)NP(=O)(CO[C@@H]1C[C@@H](O)[C@H](n2cnc3c(=O)[nH]c(N)nc32)C1)N[C@@H](C)C(=O)OC(C)C | 4.18 | < 3.76 | < 3.76 | > 175 | < 3.76 | > 175 |
| O=c1[nH]c(=O)n([C@H]2C[C@H](O)[C@@H](CO)O2)cc1/C=C/Br [BRIVUDINE] | 7.68 | 5.47 | < 4.52 | > 300 | < 4.52 | > 300 |
| Nc1ccn([C@@H]2C[C@H](OCP(=O)(O)O)[C@@H](O)C2)c(=O)n1 | < 3.49 | < 3.49 | < 3.49 | – | < 3.49 | > 327 |
| Cc1cn([C@@H]2C[C@H](OCP(=O)(O)O)C[C@H]2O)c(=O)[nH]c1=O | < 3.61 | < 3.61 | < 3.61 | – | < 3.61 | > 247 |
| Nc1nc2c(ncn2[C@@H]2C[C@H](OCP(=O)(O)O)[C@@H](O)C2)c(=O)[nH]1 | 4.77 | 5.08 | 4.85 | > 289 | 4.47 | > 289 |
| Cc1cn([C@@H]2C[C@H](OCP(=O)(O)O)[C@@H](O)C2)c(=O)[nH]c1=O | 4.64 | 5.24 | 5.00 | 69.4 | 4.03 | > 247 |
| Nc1ccn(C[C@@H](CO)OCP(=O)(O)O)c(=O)n1 [CIDOFOVIR] | – | – | – | > 358 | 5.64 | > 358 |
| Nc1nc2c(ncn2COC(CO)CO)c(=O)[nH]1 [GANCICLOVIR] | – | – | 5.41 | > 391 | 7.72 | > 391 |
| Nc1ncnc2c1ncn2[C@@H]1C[C@H](OCP(=O)(O)O)C[C@H]1O | < 3.52 | < 3.52 | 3.79 | – | 3.88 | > 303 |
| Nc1ccn([C@@H]2C[C@H](OCP(=O)(O)O)C[C@H]2O)c(=O)n1 | < 3.49 | < 3.49 | < 3.49 | – | < 3.49 | > 327 |
| Nc1ncnc2c1ncn2[C@@H]1C[C@H](OCP(=O)(O)O)[C@@H](O)C1 | 3.59 | 4.10 | < 3.52 | – | < 3.52 | > 303 |
| Nc1nc2c(ncn2[C@@H]2C[C@H](OCP(=O)(O)O)C[C@H]2O)c(=O)[nH]1 | 5.27 | 5.05 | 4.00 | > 289 | 4.24 | > 289 |
| CC(C)OC(=O)[C@H](C)NP(=O)(CO[C@H]1C[C@@H](n2cnc3c(=O)[nH]c(N)nc32)C[C@@H]1O)N[C@@H](C)C(=O)OC(C)C | 4.46 | 4.53 | 4.46 | > 175 | 4.07 | > 175 |
